Hit rate of the full screen: of about 200,000 compounds, fewer than 10 were called active.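 The calls were made as follows: active = luciferase activation factor, scaled between plate controls, of at least 2 with compound at 10 µM; inactive = the rest.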 These entries were drawn from the full list.
Target: Luciferin 4-monooxygenase (Photinus pyralis) (UniProt P08659)
Assay: FLuc activators, initial screening, artefact control for FLuc-dependent activation tests, biochemical, ATPlite luminescence (AID 1027)
Details: ATPlite luciferase biochemical, 10 min, at 10 µM, hits give high values, 0 = ATP-free wells, 1 = DMSO control
In short: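 assay system = Luciferase/luciferin detection reagent, cell-free biochemical luciferase assay | also added = ATP substrate | times = 10 min post-reagent at room temperature | measured by = luminescence from luciferase reaction | measure = luciferase activation, seen as luminescence increase over controls | benchmarks = low control with PBS replacing ATP, high control enzyme plus ATP without compound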

Chain of Luciferin 4-monooxygenase (Photinus pyralis) (P08659 whole entry, looked up): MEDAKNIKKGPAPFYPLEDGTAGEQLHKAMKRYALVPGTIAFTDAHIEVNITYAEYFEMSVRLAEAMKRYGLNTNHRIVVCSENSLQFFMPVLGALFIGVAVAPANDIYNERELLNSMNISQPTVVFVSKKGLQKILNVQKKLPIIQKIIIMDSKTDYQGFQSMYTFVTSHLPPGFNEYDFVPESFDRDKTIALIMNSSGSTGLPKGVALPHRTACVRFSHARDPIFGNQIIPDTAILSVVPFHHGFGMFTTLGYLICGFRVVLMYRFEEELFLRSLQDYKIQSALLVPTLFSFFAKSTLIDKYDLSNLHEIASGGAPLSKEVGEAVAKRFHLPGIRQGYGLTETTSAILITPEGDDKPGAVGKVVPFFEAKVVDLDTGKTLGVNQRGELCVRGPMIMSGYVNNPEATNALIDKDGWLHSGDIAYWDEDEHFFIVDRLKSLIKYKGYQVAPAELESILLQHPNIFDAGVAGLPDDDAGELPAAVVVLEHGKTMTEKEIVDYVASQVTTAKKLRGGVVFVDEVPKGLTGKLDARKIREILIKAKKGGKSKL

Activation factor, inactive:
CCO[C@H]1OC(C(=O)N2CCCCCCC2)=C[C@@H](c2ccc(C(F)(F)F)cc2)[C@@H]1CCCO 1.1
Cc1nn(Cc2ccc(F)cc2)c(C)c1NC(=O)c1cccnc1Cl 1.1
O=C(CCN1C(=O)c2ccccc2C1=O)C1=NN[C@@H]2C(=O)N(c3ccc(F)cc3)C(=O)[C@H]12 1
CCOc1ccc(-c2ccc(SCC(=O)N3CCOCC3)nn2)cc1 0.2
Cc1scc(C(=O)NNC(=S)NCC(C)C)c1C 1
CCCn1nc(C(=O)N2CCCc3ccccc32)c2ccccc2c1=O 1.1
Cc1ccc2cc(CCNC(=O)c3ccc4c(c3)OCO4)c(=O)[nH]c2c1 1.1
COc1ccc2oc(=O)c(C(=O)NCc3ccccn3)cc2c1 0.9
Cc1ccc2c(c1)C1CN(C)CCC1N2C(=O)c1ccccc1NS(=O)(=O)c1ccc(F)cc1C (stereo not given) 1.1
CCOc1ccc(CCNC(=O)C2=C(C)C(=O)OC23CCC(C)CC3)cc1OCC (stereo not given) 1.1
COc1ccc(NS(=O)(=O)c2ccc(O)c(C(=O)OCC(=O)NC3CCCCC3)c2)cc1 1.1
Cc1cccc(N=Nc2c(O)[nH]c3ccc(F)cc23)c1 0.9
NC1=NC(=O)C(Cc2cccc(Cl)c2)S1 (stereo not given) 1
CN(C)c1ccnc(Nc2ccc(F)cc2)c1C#N 1
COc1ccc(NC(=O)N2CCCC(c3nc(-c4ccc(F)cc4)no3)C2)cc1 (stereo not given) 1
CN1CCN(c2ccc(NC(=O)c3ccc4c(c3)[nH]c(=O)n4Cc3ccc(F)cc3)cc2)CC1 1
COc1ccc(NC(=O)CN2C(=O)C(c3ccccc3)=NC23CCCCCC3)cc1OC 1
CC(NC(=O)COC(=O)c1ccc(Cl)cc1O)c1ccc(F)cc1 (stereo not given) 1
CCOc1cccc(OCCCOc2cccc3cccnc23)c1 1
S=c1[nH]nc(NCCc2ccccc2)s1 0.9
COc1ccc(C(=O)N2CCC(C(=O)Nc3ccc(C)cc3)CC2)cc1 1
COc1cccc(/C=C2\SC(=N)N(c3ccc(F)cc3)C2=O)c1 1.1
O=[N+]([O-])/C(N=Nc1ccccc1)=N\Nc1ccccc1 1.1
COc1ccc(CC(=O)N[C@@H](CCSC)c2nc3ccccc3[nH]2)cc1 1.1
O=C(NCc1ccccn1)c1cc(Br)ccc1Cl 1
CC1CCN(c2ccc(C(=O)Nc3nnc(C4CC4)s3)cc2[N+](=O)[O-])CC1 1
Cc1cccc(N2C(=O)CC(SC(N)=Nc3ccccc3)C2=O)c1 (stereo not given) 1.1
COc1cc(/C=C/CO)cc(OC)c1O[C@@H]1O[C@H](CO)[C@@H](O)[C@H](O)[C@H]1O 1
Cc1ccc2[nH]cc(CCCN3C(=O)c4ccccc4C3=O)c2c1 1
COc1ccc(NC(=O)C(NC(C)=O)C(=O)NCc2ccccc2Cl)cc1 (stereo not given) 1
CC(OC(=O)CCc1nc(=O)c2ccccc2n1C)C(=O)NCc1ccc2c(c1)OCO2 (stereo not given) 1.1
CO/N=C(\N)c1ccc([N+](=O)[O-])cc1 1.1
Cc1ccc(CCCOC(=O)C[N+]2(C)CCCCC2)cc1 1
O=C(Cc1ccccc1)Nc1cccc(C(=O)N/N=C/c2ccco2)c1 0.9
Cc1ccc(CSc2nc3[nH]ncc3c(=O)[nH]2)cc1 0.6
COc1ccccc1NC(=O)C[n+]1ccccc1 1
COc1cc(C(=O)N2C(=O)c3cccc(N)c3C2=O)cc(OC)c1OC 1
CCOC(=O)C1CCCN(C(=O)c2cccc(S(=O)(=O)N3CCOCC3)c2)C1 (stereo not given) 1
COc1cccc(NC(=O)C(Sc2nc3ccccc3c(=O)n2CC(C)C)c2ccccc2)c1 (stereo not given) 1
Cc1cs/c(=N\N=C\c2ccc(O)cc2)n1Cc1ccco1 1

— PubChem BioAssay AID1027 (Sanford-Burnham Center for Chemical Genomics, 2008)
